# Published values from different studies.
# Protocols differ between the studies behind these lines.
# Read-out: cell growth or viability
Compound,cell line,assay,conditions,measurement,value
C=C(NC(=O)C(=C)NC(=O)c1csc(C2=N[C@@H]3c4csc(n4)[C@H]4NC(=O)c5csc(n5)[C@H]([C@](C)(O)[C@@H](C)O)NC(=O)[C@H]5CSC(=N5)/C(=C/C)NC(=O)[C@H]([C@@H](C)O)NC(=O)c5csc(n5)[C@]3(CC2)NC(=O)[C@H](C)NC(=O)C(=C)NC(=O)[C@H](C)NC(=O)[C@H]([C@@H](C)CC)N[C@@H]2C=Cc3c([C@H](C)O)cc(nc3[C@H]2O)C(=O)O[C@@H]4C)n1)C(N)=O,ES-2,,,EC50,1.2 µM
C[C@H](Nc1ccc2c(c1)OCCn1cc(N3C(=O)OC[C@H]3C(F)F)nc1-2)C(N)=O,HCC202,ATP luminescence,5 days,EC50,0.0154 µM
Nc1nc(S)nc(O)c1N=Cc1cn(-c2ccccc2)nc1-c1ccc(Cl)cc1,CCRF-CEM,,24 h,CC50,15.1 µM
COc1cccc2c1C(=O)c1c(O)c3c(c(O)c1C2=O)C[C@@](O)(C(=O)CO)C[C@@H]3O[C@H]1C[C@H](N)[C@H](O)[C@H](C)O1,RKO,,96 h,IC50,0.00473 µM
O=C(N[C@@H](CSCc1ccc([N+](=O)[O-])cc1)C(=O)NO)c1ccccc1,HCC4006,MTT,48 h,IC50,10.1 µM
Nc1nc(S)nc(O)c1N=Cc1cn(-c2ccccc2)nc1-c1ccc([N+](=O)[O-])cc1,CCRF-CEM,,48 h,CC50,> 40 µM
O=C(N[C@@H](CSCc1nc2cc([N+](=O)[O-])ccc2[nH]1)C(=O)NO)c1ccccc1,HCC4006,MTT,48 h,IC50,< 500 µM
CN1CCC(NC2CCc3[nH]c4c(C(N)=O)ccc(-c5ccccc5Cl)c4c3C2)CC1 (stereo not drawn),RKO,,96 h,IC50,0.00017 µM
COc1ccc(-c2nn(-c3ccccc3)cc2C=Nc2c(N)nc(S)nc2O)cc1,CCRF-CEM,,48 h,CC50,< 20 µM
CC(=O)ON=C1C=CC(=C(C#N)c2ccccc2)C=C1,HDF-1,MTT,24 h,IC50,27.4 µg/mL
Nc1nc(S)nc(O)c1N=Cc1cn(-c2ccccc2)nc1-c1ccccc1,CCRF-CEM,,48 h,CC50,< 20 µM
Cc1nc(Nc2ncc(C(=O)Nc3c(C)cccc3Cl)s2)cc(N2CC[C@H](O)C2)n1,CCRF-CEM,ATP luminescence,"10 µM, 72 h",inhibition,14%
